pIC50: −log10 of the molar value. Converted amounts (≈) assume the structure as drawn.
Assays:
DNA gyrase [1] = biological target: DNA gyrase (Staphylococcus aureus, UniProt P0A0K8+P20831); test: Inhibition of Staphylococcus aureus DNA gyrase supercoiling incubated for 30 mins in presence of ATP; type: protein-complex assay
How it was run: (§1)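 Gyrase supercoiling plate assay (triplex capture on streptavidin plates with immobilized biotinylated oligonucleotide): 1.5 U enzyme, 0.75 µg relaxed pNO1 plasmid, inhibitor in 10% DMSO/0.008% Tween-20, 37 °C 30 min, 30 µl. Buffer for E. coli: 35 mM Tris pH 7.5, 1 mM ATP; S. aureus: 40 mM HEPES-KOH pH 7.6, 2 mM ATP, 500 mM K-glutamate. Diamond dye fluorescence (ex 495/em 537 nm). Pre-screen 100 and 1 µM; IC50 from seven concentrations by four-parameter fit, mean of two runs.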

DNA gyrase [2] = biological target: DNA gyrase (Escherichia coli, UniProt P0AES4+P0AES6); test: Inhibition of Escherichia coli DNA gyrase supercoiling incubated for 30 mins in presence of ATP; type: protein-complex assay; how it was run: as §1
Topoisomerase IV = Topoisomerase IV (Staphylococcus aureus, UniProt P0C1S7+P0C1U9); test: Inhibition of Staphylococcus aureus DNA topoisomerase 4 relaxation activity measured for 30 mins; type: protein-complex assay
Chain of Topoisomerase IV (P0C1U9 whole entry): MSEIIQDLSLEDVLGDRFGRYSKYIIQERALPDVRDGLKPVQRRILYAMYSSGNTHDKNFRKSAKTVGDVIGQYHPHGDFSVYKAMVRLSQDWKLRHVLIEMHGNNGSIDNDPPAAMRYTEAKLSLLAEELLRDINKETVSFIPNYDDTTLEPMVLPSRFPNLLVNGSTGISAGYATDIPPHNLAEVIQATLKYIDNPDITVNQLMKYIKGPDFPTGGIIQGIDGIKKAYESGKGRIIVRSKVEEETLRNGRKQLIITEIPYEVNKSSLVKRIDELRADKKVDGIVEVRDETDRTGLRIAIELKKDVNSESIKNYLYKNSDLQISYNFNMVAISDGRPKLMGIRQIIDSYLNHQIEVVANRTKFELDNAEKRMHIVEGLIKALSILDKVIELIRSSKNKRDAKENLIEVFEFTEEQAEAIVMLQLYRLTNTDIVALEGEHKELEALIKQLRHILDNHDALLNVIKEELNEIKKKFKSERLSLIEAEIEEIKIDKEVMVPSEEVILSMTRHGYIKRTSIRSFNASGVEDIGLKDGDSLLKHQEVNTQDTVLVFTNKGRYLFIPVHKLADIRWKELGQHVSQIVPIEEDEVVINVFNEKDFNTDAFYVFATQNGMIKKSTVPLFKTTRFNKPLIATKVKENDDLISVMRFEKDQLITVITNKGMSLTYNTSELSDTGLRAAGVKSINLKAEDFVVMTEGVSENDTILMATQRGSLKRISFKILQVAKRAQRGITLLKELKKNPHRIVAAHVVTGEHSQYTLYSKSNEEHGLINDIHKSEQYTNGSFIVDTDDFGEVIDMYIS
Chain of Topoisomerase IV (P0C1S7 whole entry): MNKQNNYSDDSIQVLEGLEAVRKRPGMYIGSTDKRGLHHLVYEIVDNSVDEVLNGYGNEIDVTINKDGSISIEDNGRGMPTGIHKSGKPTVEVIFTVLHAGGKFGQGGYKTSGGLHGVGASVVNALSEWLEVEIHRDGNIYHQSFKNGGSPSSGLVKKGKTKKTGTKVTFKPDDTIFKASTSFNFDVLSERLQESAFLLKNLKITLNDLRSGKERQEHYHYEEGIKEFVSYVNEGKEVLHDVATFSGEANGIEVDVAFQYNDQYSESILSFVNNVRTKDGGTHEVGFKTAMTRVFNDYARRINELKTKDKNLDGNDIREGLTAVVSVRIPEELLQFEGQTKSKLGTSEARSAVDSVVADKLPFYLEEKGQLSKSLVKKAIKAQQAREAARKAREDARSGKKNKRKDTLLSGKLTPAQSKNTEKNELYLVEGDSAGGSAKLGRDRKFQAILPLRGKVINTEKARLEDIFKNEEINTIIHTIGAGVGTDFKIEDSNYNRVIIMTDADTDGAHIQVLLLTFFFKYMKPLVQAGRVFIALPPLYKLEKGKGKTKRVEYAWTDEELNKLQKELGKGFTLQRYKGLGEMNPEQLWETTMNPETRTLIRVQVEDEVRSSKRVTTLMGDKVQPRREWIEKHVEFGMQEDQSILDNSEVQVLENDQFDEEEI
How it was run: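 TopoIV relaxation plate assay: 1.5 U enzyme with 0.75 µg supercoiled pNO1 plasmid, inhibitor in 10% DMSO/0.008% Tween-20, 37 °C 30 min; E. coli buffer 40 mM HEPES-KOH pH 7.6 with 1 mM ATP, S. aureus buffer 50 mM Tris pH 7.5 with 1.5 mM ATP.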

[3] = Inhibition of Escherichia coli DNA topoisomerase 4 relaxation activity measured for 30 mins
How it was run: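 TopoIV relaxation plate assay: 1.5 U enzyme with 0.75 µg supercoiled pNO1 plasmid, inhibitor in 10% DMSO/0.008% Tween-20, 37 °C 30 min; E. coli buffer 40 mM HEPES-KOH pH 7.6 with 1 mM ATP, S. aureus buffer 50 mM Tris pH 7.5 with 1.5 mM ATP. Triplex capture, Diamond dye fluorescence 495/537 nm.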

[4] = biological target: DNA topoisomerase 2-alpha (Homo sapiens) (UniProt P11388); test: Inhibition of human DNA topoisomerase 2-alpha assessed as residual activity at 100 uM incubated for 30 mins relative to control
[5] = biological target: Voltage-gated inwardly rectifying potassium channel KCNH2 (Homo sapiens, UniProt Q12809); test: Inhibition of hERG fluorescence polarization assay; type: toxicity
Chain of Voltage-gated inwardly rectifying potassium channel KCNH2 (Q12809 whole entry): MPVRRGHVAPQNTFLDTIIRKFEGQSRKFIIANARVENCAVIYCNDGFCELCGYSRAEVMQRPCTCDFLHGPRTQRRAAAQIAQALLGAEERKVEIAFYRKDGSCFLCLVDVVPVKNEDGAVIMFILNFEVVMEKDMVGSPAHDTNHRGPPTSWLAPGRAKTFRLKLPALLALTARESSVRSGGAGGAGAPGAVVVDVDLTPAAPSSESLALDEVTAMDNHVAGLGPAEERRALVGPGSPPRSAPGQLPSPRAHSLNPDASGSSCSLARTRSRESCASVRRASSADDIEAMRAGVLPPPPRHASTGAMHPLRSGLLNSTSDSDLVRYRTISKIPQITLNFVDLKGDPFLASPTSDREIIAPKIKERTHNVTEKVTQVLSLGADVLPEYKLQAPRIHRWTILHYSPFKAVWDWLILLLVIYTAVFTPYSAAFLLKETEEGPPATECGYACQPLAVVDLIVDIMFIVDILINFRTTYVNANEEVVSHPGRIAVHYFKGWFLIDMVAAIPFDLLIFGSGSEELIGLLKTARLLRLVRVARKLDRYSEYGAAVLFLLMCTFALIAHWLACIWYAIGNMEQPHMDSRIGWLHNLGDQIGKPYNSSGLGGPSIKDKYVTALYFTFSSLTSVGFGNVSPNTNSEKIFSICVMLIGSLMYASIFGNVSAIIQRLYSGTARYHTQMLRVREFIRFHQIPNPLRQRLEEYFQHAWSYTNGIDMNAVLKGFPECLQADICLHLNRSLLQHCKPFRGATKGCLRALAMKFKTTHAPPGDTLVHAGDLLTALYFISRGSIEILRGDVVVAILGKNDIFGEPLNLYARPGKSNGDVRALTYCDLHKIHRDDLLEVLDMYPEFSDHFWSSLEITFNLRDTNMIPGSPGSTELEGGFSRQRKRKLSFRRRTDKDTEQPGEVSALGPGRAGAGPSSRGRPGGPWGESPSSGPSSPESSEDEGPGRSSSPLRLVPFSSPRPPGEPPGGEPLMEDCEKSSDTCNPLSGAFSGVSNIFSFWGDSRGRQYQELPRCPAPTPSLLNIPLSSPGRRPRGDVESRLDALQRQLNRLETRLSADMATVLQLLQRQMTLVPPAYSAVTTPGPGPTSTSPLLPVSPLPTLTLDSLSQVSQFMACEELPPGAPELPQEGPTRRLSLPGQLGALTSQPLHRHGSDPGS

HepG2 = test: Cytotoxicity against human HepG2 cells assessed as inhibition of cell growth at 50 uM incubated for 72 hrs by […]; type: functional; parameters: scale not given: the % may be the effect or the level left
How it was run: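 HepG2 in DMEM with 10% FBS, 2 mM glutamine, penicillin/streptomycin, 37 °C, 5% CO₂; seeded 8,000 cells/well, attached overnight, then treated 1.25–100 µM or vehicle for 72 h. Metabolic activity by CellTiter 96 Aqueous One (MTS) absorbance 492 nm.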

Escherichia coli [6] = test: Antimicrobial activity against multidrug-resistant Escherichia coli assessed as reduction in bacterial growth incubated for 20 hrs by broth microdilution analysis; type: functional
How it was run: (§2)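 MIC was determined by broth microdilution per CLSI/EUCAST. Inoculum was 10^5 CFU/mL in cation-adjusted Mueller-Hinton broth with TES, with compounds in DMSO, incubated 20 h at 35 °C. MIC was read visually as the lowest concentration without turbidity. Tetracycline was the plate control.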

Staphylococcus aureus [7] = test: Antimicrobial activity against Staphylococcus aureus ATCC 29213 assessed as reduction in bacterial growth incubated for 20 hrs by broth microdilution analysis; type: functional; how it was run: as §2
Escherichia coli [8] = test: Antimicrobial activity against Escherichia coli ATCC 25922 assessed as reduction in bacterial growth incubated for 20 hrs by broth microdilution analysis; type: functional
Escherichia coli [9] = test: Antimicrobial activity against Escherichia coli D22 assessed as reduction in bacterial growth incubated for 20 hrs by broth microdilution analysis; type: functional
Escherichia coli [10] = test: Antimicrobial activity against Escherichia coli N43 assessed as reduction in bacterial growth incubated for 20 hrs by broth microdilution analysis; type: functional
Staphylococcus aureus [11] = test: Antimicrobial activity against cefoxitin/ciprofloxacin/clindamycin/erythromycin/tetracycline/thiamulin/trimethoprim-resistant Staphylococcus aureus assessed as reduction in bacterial growth incubated for 20 hrs by broth microdilution analysis; type: functional; how it was run: as §2
Staphylococcus aureus [12] = test: Antimicrobial activity against cefoxitin/gentamicin/kanamycin/rifampicin/streptomycin/sulfamethoxazole/tetracycline-resistant Staphylococcus aureus assessed as reduction in bacterial growth incubated for 20 hrs by broth microdilution analysis; type: functional; how it was run: as §2
Staphylococcus aureus [13] = test: Antimicrobial activity against multidrug-resistant Staphylococcus aureus assessed as reduction in bacterial growth incubated for 20 hrs by broth microdilution analysis; type: functional; how it was run: as §2
Klebsiella pneumoniae = test: Antimicrobial activity against Klebsiella pneumoniae assessed as reduction in bacterial growth incubated for 20 hrs by broth microdilution analysis; type: functional
[14] = Antimicrobial activity against Salmonella alachua RDK 030c assessed as reduction in bacterial growth incubated for 20 hrs by broth microdilution analysis; type: functional
Pseudomonas aeruginosa = test: Antimicrobial activity against Pseudomonas aeruginosa RDK 184 assessed as reduction in bacterial growth incubated for 20 hrs by broth microdilution analysis; type: functional
Enterococcus faecalis = test: Antimicrobial activity against Enterococcus faecalis DRK 057 assessed as reduction in bacterial growth incubated for 20 hrs by broth microdilution analysis; type: functional
Acinetobacter baumannii = test: Antimicrobial activity against Acinetobacter baumannii assessed as reduction in bacterial growth incubated for 20 hrs by broth microdilution analysis; type: functional
hERG [15] = test: Selectivity index, ratio of IC50 for inhibition of hERG fluorescence polarization assay to MIC for antimicrobial activity against Staphylococcus aureus ATCC 29213 assessed as reduction in bacterial growth; type: toxicity; settings: human; read-out: Selectivity Index
hERG [16] = test: Selectivity index, ratio of IC50 for inhibition of hERG fluorescence polarization assay to MIC for antimicrobial activity against multidrug-resisitant Staphylococcus aureus assessed as reduction in bacterial growth; type: toxicity; settings: human; read-out: Selectivity Index

Chain of DNA gyrase (Staphylococcus aureus, UniProt P0A0K8+P20831) (P0A0K8 whole entry): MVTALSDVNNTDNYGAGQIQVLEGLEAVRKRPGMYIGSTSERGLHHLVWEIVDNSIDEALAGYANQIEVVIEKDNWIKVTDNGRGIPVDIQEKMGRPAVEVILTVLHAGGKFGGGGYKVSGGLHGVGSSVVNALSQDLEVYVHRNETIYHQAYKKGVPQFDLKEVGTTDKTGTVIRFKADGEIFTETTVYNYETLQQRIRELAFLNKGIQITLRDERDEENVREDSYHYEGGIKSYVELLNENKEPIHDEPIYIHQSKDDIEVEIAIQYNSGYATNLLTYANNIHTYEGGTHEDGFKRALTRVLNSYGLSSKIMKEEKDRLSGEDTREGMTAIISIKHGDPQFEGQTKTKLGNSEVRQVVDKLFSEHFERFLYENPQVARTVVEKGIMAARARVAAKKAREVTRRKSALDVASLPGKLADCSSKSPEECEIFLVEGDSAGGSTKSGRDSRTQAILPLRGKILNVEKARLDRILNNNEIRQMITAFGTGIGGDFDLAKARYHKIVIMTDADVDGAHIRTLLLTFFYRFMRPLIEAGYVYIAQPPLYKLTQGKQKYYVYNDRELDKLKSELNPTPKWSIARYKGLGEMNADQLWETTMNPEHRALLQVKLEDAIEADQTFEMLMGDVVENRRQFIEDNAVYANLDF
Chain of DNA gyrase (Staphylococcus aureus, UniProt P0A0K8+P20831) (P20831 whole entry): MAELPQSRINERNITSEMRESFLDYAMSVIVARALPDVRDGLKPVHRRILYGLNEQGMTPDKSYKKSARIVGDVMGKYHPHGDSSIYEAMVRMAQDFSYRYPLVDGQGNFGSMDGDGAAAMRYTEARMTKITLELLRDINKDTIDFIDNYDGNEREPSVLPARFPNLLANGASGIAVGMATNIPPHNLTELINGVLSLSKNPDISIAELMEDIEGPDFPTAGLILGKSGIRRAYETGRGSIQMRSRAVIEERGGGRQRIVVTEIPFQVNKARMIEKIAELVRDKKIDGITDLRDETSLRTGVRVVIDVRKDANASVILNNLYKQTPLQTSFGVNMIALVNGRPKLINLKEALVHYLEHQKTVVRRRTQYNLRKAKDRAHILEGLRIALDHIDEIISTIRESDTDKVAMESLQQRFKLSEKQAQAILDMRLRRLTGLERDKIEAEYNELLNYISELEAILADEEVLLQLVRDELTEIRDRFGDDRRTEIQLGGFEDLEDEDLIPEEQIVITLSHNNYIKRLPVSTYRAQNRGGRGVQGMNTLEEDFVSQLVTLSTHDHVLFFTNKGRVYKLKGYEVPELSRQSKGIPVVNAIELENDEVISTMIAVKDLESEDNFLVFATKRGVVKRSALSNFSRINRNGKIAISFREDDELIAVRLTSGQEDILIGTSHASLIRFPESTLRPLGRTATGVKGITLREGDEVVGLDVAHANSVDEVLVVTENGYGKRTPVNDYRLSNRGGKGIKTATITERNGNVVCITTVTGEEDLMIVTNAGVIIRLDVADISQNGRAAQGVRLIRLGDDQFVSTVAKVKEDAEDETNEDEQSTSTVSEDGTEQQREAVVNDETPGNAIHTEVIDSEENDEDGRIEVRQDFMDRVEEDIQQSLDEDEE

Compound | pIC50 (DNA gyrase [1]) | pIC50 (DNA gyrase [2]) | pIC50 (Topoisomerase IV) | pIC50 [3] | Activity [4] | pIC50 [5] | Activity (HepG2) | MIC (Escherichia coli [6]) | MIC (Staphylococcus aureus [7]) | MIC (Escherichia coli [8]) | MIC (Escherichia coli [9]) | MIC (Escherichia coli [10]) | MIC (Staphylococcus aureus [11]) | MIC (Staphylococcus aureus [12]) | MIC (Staphylococcus aureus [13]) | MIC (Klebsiella pneumoniae) | MIC [14] | MIC (Pseudomonas aeruginosa) | MIC (Enterococcus faecalis) | MIC (Acinetobacter baumannii) | further results
COc1ccc2nccc(OC[C@H]3CC[C@H](NC(=O)c4cc(F)c(Br)c(F)c4)CC3)c2n1 | < 4.00 | < 4.00 | < 4.00 | < 4.00 | 101% | < 4.52 | 90% | > 64.8 µM | 253 µM | 64.8 µM | 64.8 µM | 64.8 µM | 64.8 µM | > 64.8 µM | > 64.8 µM | > 64.8 µM | > 64.8 µM | > 64.8 µM | > 64.8 µM | > 64.8 µM | selectivity ratio (hERG [15]): ≥ 0.119; selectivity ratio (hERG [16]): ≥ 0.119
COc1ccc2nccc(OC[C@H]3CC[C@H](NC(=O)c4ccc(I)c(F)c4)CC3)c2n1 | < 4.00 | < 4.00 | < 4.00 | < 4.00 | 99.1% | < 4.52 | 96% | > 239 µM | 239 µM | 239 µM | 239 µM | 239 µM | 239 µM | > 239 µM | > 239 µM | > 239 µM | > 239 µM | > 239 µM | > 239 µM | > 239 µM | selectivity ratio (hERG [15]): ≥ 0.125; selectivity ratio (hERG [16]): ≥ 0.125
CN(C)[C@@H]1C(O)=C(C(N)=O)C(=O)[C@@]2(O)C(O)=C3C(=O)c4c(O)cccc4[C@@](C)(O)[C@H]3C[C@@H]12 [TETRACYCLINE] |  |  |  |  |  |  |  | > 4 µg/mL | 0.25 µg/mL | 1 µg/mL | 1 µg/mL | 0.25 µg/mL | > 4 µg/mL |  |  | > 4 µg/mL |  |  |  | > 4 µg/mL | 
COc1ccc2nccc(CCN3CCC(NC(=O)c4ccc(I)c(F)c4)CC3)c2n1 | 6.94 | 6.56 | 6.58 | 7.37 | 102% | 7.02 | 89% | > 240 µM | 0.058 µM | 240 µM | 0.468 µM | 0.234 µM | 0.234 µM | 0.058 µM (≈ 0.031 µg/mL) | 0.234 µM (≈ 0.125 µg/mL) | > 240 µM | > 240 µM | > 240 µM | 0.468 µM (≈ 0.25 µg/mL) | 240 µM | selectivity ratio (hERG [15]): 1.65; selectivity ratio (hERG [16]): 0.41
COc1ccc2nccc(OC[C@H]3CC[C@H](NC(=O)c4cc(F)c(Cl)c(F)c4)CC3)c2n1 | < 4.00 | < 4.00 | < 4.00 | < 4.00 | 100% | < 4.52 | 96% | > 277 µM | 277 µM | 277 µM | 277 µM | 277 µM | 277 µM | 277 µM (≈ 128 µg/mL) | > 277 µM | > 277 µM | > 277 µM | > 277 µM | > 277 µM | > 277 µM | selectivity ratio (hERG [15]): ≥ 0.108; selectivity ratio (hERG [16]): ≥ 0.108
COc1ccc2nccc(CCN3CCC(NC(=O)c4cc(F)c(Cl)c(F)c4)CC3)c2n1 | 6.66 | 6.63 | 6.75 | 7.39 | 101% | 6.75 | 84% | > 278 µM | 0.137 µM | 69.4 µM | 0.542 µM | 0.135 µM | 0.271 µM | 0.137 µM (≈ 0.0631 µg/mL) | 0.271 µM (≈ 0.125 µg/mL) | > 278 µM | > 278 µM | > 278 µM | 2.17 µM (≈ 1 µg/mL) | 4.34 µM | selectivity ratio (hERG [15]): 1.3; selectivity ratio (hERG [16]): 0.656

— ChEMBL document CHEMBL5385870, “Amide containing NBTI antibacterials with reduced hERG inhibition, retained antimicrobial activity against gram-positive bacteria and in vivo efficacy” (Eur J Med Chem, 2023)
